According to ChEMBL document CHEMBL4330152, “α-Carbonic anhydrases are strongly activated by spinaceamine derivatives” (Bioorg Med Chem, 2019):

What was measured:
[1] = molecular target: Carbonic anhydrase 4 (Homo sapiens) (UniProt P22748); test: Activation of human CA-4 incubated for 15 mins prior to testing by stopped flow CO2 hydrase assay
How it was run: (§1)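 Stopped-flow CO2 hydration at 25 °C, 10 mM Hepes pH 7.5 with 0.1 M NaClO4, phenol red 0.2 mM read at 557 nm over 10 s. CO2 1.7–17 mM. Activators (0.1 mM stocks in water) diluted in buffer down to 1 nM and preincubated 15 min with enzyme. Initial rates from ≥6 traces of first 5–10% of reaction, uncatalysed rate subtracted. Activation constants from competitive steady-state equation.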

[2] = molecular target: Carbonic anhydrase 1 (Homo sapiens) (UniProt P00915); test: Activation of human CA-1 incubated for 15 mins prior to testing by stopped flow CO2 hydrase assay; how it was run: as §1
Carbonic anhydrase 1 (Homo sapiens), sequence (P00915 2-261 limits assumed): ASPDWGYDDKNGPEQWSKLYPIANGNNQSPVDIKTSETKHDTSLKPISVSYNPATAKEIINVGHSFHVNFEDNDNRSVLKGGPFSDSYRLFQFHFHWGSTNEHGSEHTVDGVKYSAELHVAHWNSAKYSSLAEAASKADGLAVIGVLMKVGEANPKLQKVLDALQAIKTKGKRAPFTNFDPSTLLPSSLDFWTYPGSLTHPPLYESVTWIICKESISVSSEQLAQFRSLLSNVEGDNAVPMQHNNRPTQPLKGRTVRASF

[3] = molecular target: Carbonic anhydrase 2 (Homo sapiens) (UniProt P00918); test: Activation of human CA-2 incubated for 15 mins prior to testing by stopped flow CO2 hydrase assay; how it was run: as §1
[4] = molecular target: Carbonic anhydrase 7 (Homo sapiens) (UniProt P43166); test: Activation of human CA-7 incubated for 15 mins prior to testing by stopped flow CO2 hydrase assay

Carbonic anhydrase 4 (Homo sapiens), sequence (P22748 whole entry): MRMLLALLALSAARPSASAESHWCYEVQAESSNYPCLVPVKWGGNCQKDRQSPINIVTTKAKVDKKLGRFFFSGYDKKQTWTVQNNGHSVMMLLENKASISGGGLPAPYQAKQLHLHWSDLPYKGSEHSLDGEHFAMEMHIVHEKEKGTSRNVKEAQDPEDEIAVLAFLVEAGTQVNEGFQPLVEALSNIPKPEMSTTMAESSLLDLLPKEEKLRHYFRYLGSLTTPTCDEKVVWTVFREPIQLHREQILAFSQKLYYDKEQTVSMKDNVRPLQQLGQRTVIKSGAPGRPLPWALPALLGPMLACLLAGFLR

Row | Compound | KA [1] [µM] | KA [2] [µM] | KA [3] [µM] | KA [4] [µM]
1 | c1coc(C2NCCc3nc[nH]c32)c1 (stereo not drawn) | 2.4 | 21.5 | 5.12 | 0.095
2 | N#Cc1ccc(C2NCCc3nc[nH]c32)cc1 (stereo not drawn) | 5.8 | 4.89 | 7.25 | 4.26
3 | COc1cc(C2NCCc3nc[nH]c32)cc(OC)c1OC (stereo not drawn) | 2.84 | 9.28 | 3.26 | 0.093
4 | c1ccc(C2NCCc3[nH]cnc32)cc1 (stereo not drawn) | 63.8 | 8.12 | 16.3 | 2.69
5 | Fc1cc(F)c(F)c(C2NCCc3nc[nH]c32)c1F (stereo not drawn) | 0.52 | 9.92 | 0.6 | 0.11
6 | Cc1ccc(Br)cc1C1NCCc2nc[nH]c21 (stereo not drawn) | 4.42 | 12.7 | 15.5 | 0.38
7 | Oc1ccc(Br)cc1C1NCCc2nc[nH]c21 (stereo not drawn) | 10.9 | 4.9 | 1.03 | 0.12
8 | Oc1ccccc1C1NCCc2nc[nH]c21 (stereo not drawn) | 3.59 | 2.52 | 1.62 | 0.11
9 | Brc1ccccc1C1NCCc2nc[nH]c21 (stereo not drawn) | 4.05 | 4.3 | 2.8 | 0.082
10 | Clc1ccc(C2NCCc3[nH]cnc32)cc1 (stereo not drawn) | 50.1 | 17.6 | 8.49 | 0.84
11 | COc1ccc(C2NCCc3nc[nH]c32)cc1OC (stereo not drawn) | 6.17 | 3.76 | 0.71 | 0.26
12 | COc1ccc(C2NCCc3[nH]cnc32)cc1 (stereo not drawn) | 6.37 | 6.01 | 7.31 | 0.73
13 | CN(C)c1ccc(C2NCCc3nc[nH]c32)cc1 (stereo not drawn) | 3.14 | 3.45 | 7.44 | 0.59
14 | Cc1ccc(C2NCCc3nc[nH]c32)cc1 (stereo not drawn) | 7.06 | 6.27 | 17.2 | 1.03
15 | NCCc1c[nH]cn1 | 4.03 |  |  | 37.6
